A short description of data set [1]: Mean residence time in Sprague-Dawley rat at 5 mg/kg, iv administered as single dose. Format: ADME, organism-based. Details: dose 5 mg/kg, route intravenous. Conditions: in vivo. A digest of the protocol: (§1)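 Male rats, 3 per study, each given a single dose of 25 mg/kg orally (ig) or 5 mg/kg iv. PK parameters from non-compartmental analysis. Oral bioavailability calculated from the ig and iv data.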

The test system of the next data set is HCT-116. Put plainly: Antiproliferative activity against human HCT116 cells assessed as growth inhibition after 48 hrs by MTT assay. Conditions: HCT-116, 48 h. Format: functional, cell-based. The method in brief:
(§2)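 Cell lines from ATCC, grown in MEM-EBSS with 10% FBS and 1% penicillin-streptomycin at 37 °C, 5% CO2. Seeded at 4000 cells/well, left 24 h, then exposed to a concentration series for 48 h. Growth read by MTT. Percent inhibition was computed at each concentration and IC50 derived from it. Triplicate determinations, reported as mean SD.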
A general note: Tetrazolium assays rely on reduction of a dye to a coloured formazan, in cell work by metabolically active cells.

A short description of data set [2]: Mean residence time in Sprague-Dawley rat at 25 mg/kg, ig administered as single dose. Details: dose 25 mg/kg, route intragastric. It counts as ADME, organism-based. Conditions: in vivo, po. A digest of the protocol:
as §1

Another data set has as its system NCI-H1299. Put plainly: Antiproliferative activity against human NCI-H1299 cells assessed as growth inhibition after 48 hrs by MTT assay. Format: functional, cell-based. Conditions: NCI-H1299, 48 h. The method in brief: as §2
Data set [3] in a line: Oral bioavailability in Sprague-Dawley rat at 25 mg/kg administered as single dose. Format: ADME, organism-based. The settings on record: in vivo. The method in brief: as §1
The nature of data set [4]: Cmax in Sprague-Dawley rat at 25 mg/kg, ig administered as single dose. It counts as ADME, organism-based. Also on record: dose 25 mg/kg, route intragastric. The settings on record: in vivo, po. A digest of the protocol:
as §1

For data set [5], the system named is HepG2. Put plainly: Cell cycle arrest in human HepG2 cells assessed as accumulation at G0/G1 phase at 5 ug/ml after 24 hrs by FACS flow cytometric analysis (reference value: 4.1 %). Format: functional. Conditions: HepG2, 24 h. A digest of the protocol: (§3)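 HepG2 cells exposed to 0, 2.5, 5 or 10 µg/ml for 24 h, then harvested. Fixed in 70% ethanol and held at −20 °C. Cell-cycle distribution determined by flow cytometry, with untreated cells as control.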

In data set [6] the test system is HepG2. Put plainly: Antiproliferative activity against human HepG2 cells assessed as growth inhibition after 48 hrs by MTT assay. Format: functional, cell-based. Conditions: HepG2, 48 h. A digest of the protocol: as §2
Data set [7] can be described thus: Half life in Sprague-Dawley rat at 5 mg/kg, iv administered as single dose. Also on record: dose 5 mg/kg, route intravenous. It counts as ADME, organism-based. Conditions: in vivo. A digest of the protocol:
as §1

A further data set concerns KB. Kind of data set: Antiproliferative activity against human KB cells assessed as growth inhibition after 48 hrs by MTT assay. Format: functional, cell-based. The method in brief:
as §2

Data set [8] is described as follows: AUC (0 to time) in Sprague-Dawley rat at 5 mg/kg, iv administered as single dose. It counts as ADME, organism-based. Details: dose 5 mg/kg, route intravenous. The settings on record: plasma. A digest of the protocol: (§4)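 Single dose given to three male rats per study, by oral gavage or intravenous injection. AUC was derived by non-compartmental analysis, n = 3.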

Data set [9] is described as follows: Antiproliferative activity against human U87 cells assessed as growth inhibition after 48 hrs by MTT assay. It counts as functional, cell-based, U-87MG ATCC. The settings on record: U-87 MG. A digest of the protocol: as §2
For data set [10], the system named is Mus musculus. Kind of data set: Toxicity in mouse at 250 to 1000 mg/kg, ig. The settings on record: in vivo, po. Also on record: dose 250-1000 mg/kg, route intragastric. It counts as organism-based. The method in brief: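 Single-dose toxicity in mice: compound given intragastrically at 250, 500 or 1000 mg/kg, with deaths monitored.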
The subject of data set [11] is HepG2. Kind of data set: Cell cycle arrest in human HepG2 cells assessed as accumulation at G0/G1 phase at 10 ug/ml after 24 hrs by FACS flow cytometric analysis (reference value: 4.1 %). Format: functional. Conditions: HepG2, 24 h. A digest of the protocol: as §3
(In flow cytometry, cells or beads pass a laser one at a time.)

Data set [12] relates to Mus musculus. Kind of data set: Toxicity in mouse assessed as body weight at 250 to 1000 mg/kg, ig. Format: organism-based. Details: dose 250-1000 mg/kg, route intragastric. The settings on record: in vivo, po.
A further data set concerns MCF7. Put plainly: Antiproliferative activity against human MCF7 cells assessed as growth inhibition after 48 hrs by MTT assay. Conditions: MCF7, 48 h. It counts as functional, cell-based. The method in brief:
as §2

Data set [13] can be described thus: AUC (0 to time) in Sprague-Dawley rat at 25 mg/kg, ig administered as single dose. Format: ADME, organism-based. Also on record: dose 25 mg/kg, route intragastric. Conditions: plasma, po. The method in brief: as §4
Data set [14] can be described thus: Tmax in Sprague-Dawley rat at 5 mg/kg, iv administered as single dose. Format: ADME, organism-based. Details: dose 5 mg/kg, route intravenous. The settings on record: in vivo. The method in brief:
as §1

The nature of data set [15]: Half life in Sprague-Dawley rat at 25 mg/kg, ig administered as single dose. Details: dose 25 mg/kg, route intragastric. The settings on record: in vivo, po. Format: ADME, organism-based. The method in brief:
as §1

For data set [16], the system named is HepG2. Put plainly: Cell cycle arrest in human HepG2 cells assessed as accumulation at G0/G1 phase at 2.5 ug/ml after 24 hrs by FACS flow cytometric analysis (reference value: 4.1 %). Conditions: HepG2, 24 h. It counts as functional. A digest of the protocol:
as §3

Data set [17] in a line: Tmax in Sprague-Dawley rat at 25 mg/kg, ig administered as single dose. It counts as ADME, organism-based. Also on record: dose 25 mg/kg, route intragastric. The settings on record: in vivo, po. A digest of the protocol:
as §1

Data set [18] deals with HepG2. Kind of data set: Antiproliferative activity against human HepG2 cells assessed as growth inhibition at 10 ug/ml after 48 hrs by MTT assay. It counts as functional. The settings on record: HepG2, 48 h. A digest of the protocol: as §2
Data set [19] is described as follows: Cmax in Sprague-Dawley rat at 5 mg/kg, iv administered as single dose. Also on record: dose 5 mg/kg, route intravenous. Conditions: in vivo. It counts as ADME, organism-based. The method in brief: as §1
For data set [20], the system named is HepG2. Kind of data set: Cell cycle arrest in human HepG2 cells assessed as accumulation at G0/G1 phase at 10 ug/ml after 24 hrs by FACS flow cytometric analysis (reference value: 2 %). Format: functional. The settings on record: HepG2, 24 h. The method in brief: as §3
For data set [21], the system named is HepG2. Kind of data set: Cell cycle arrest in human HepG2 cells assessed as accumulation at G0/G1 phase at 5 ug/ml after 24 hrs by FACS flow cytometric analysis (reference value: 2 %). It counts as functional. The settings on record: HepG2, 24 h. The method in brief:
as §3

The test system of data set [22] is HepG2. Put plainly: Cell cycle arrest in human HepG2 cells assessed as accumulation at G0/G1 phase at 2.5 ug/ml after 24 hrs by FACS flow cytometric analysis (reference value: 2 %). It counts as functional. The settings on record: HepG2, 24 h. A digest of the protocol: as §3

Consider two molecules from ChEMBL document CHEMBL3259675, “Novel N-substituted sophoridinol derivatives as anticancer agents” (Eur J Med Chem, 2014).

Each structure is given as a SMILES string. pIC50: −log10 of the molar value.

`OCCCC[C@@H]1[C@H]2CCCN3CCC[C@H](CN1Cc1ccc(Cl)cc1)[C@@H]23`: the MRT stood at 2.39 h in data set [1] and 3.28 h in [2]. For the same molecule, the pIC50 is 4.97 in the data set with HCT-116; 5.26 in the data set on NCI-H1299; 5.03 in the data set with HepG2 [6]; 4.71 in the data set with KB; 5.34 in data set [9]; 5.24 in the data set with MCF7. The molecule further showed a bioavailability in data set [3] of 18%. The Cmax in data set [4] came to 5.25 µM; in data set [19], 3.43 µM. The inhibition at 5 µg/mL with HepG2 [5] came to 3.3%. In addition, the half-life in data set [7] is 4.46 h; in data set [15], 3.87 h. For the same molecule, the AUC in [8] came to 20.5 µM·h; in [13] it was 18.6 µM·h. Also, the Activity result with Mus musculus [10] and with Mus musculus [12] was “Non-toxic” throughout. The inhibition at 10 µg/mL with HepG2 [11] stood at 3.3%; in the data set on HepG2 [18], 87.7%. Besides, the Tmax in [14] was 0.25 h; in data set [17], 0.66 h. Moreover, in the data set on HepG2 [16], the inhibition at 2.5 µg/mL worked out at 4.1%.

As to `COC(=O)CCC[C@@H]1[C@H]2CCCN3CCC[C@H](CN1Cc1ccc(Cl)cc1)[C@@H]23`, the inhibition at 10 µg/mL with HepG2 [20] came to 8.5%; in the data set on HepG2 [18] it was 97.6%. The pIC50 in the data set with HCT-116 is 5.34; with NCI-H1299 it was 5.39; in the data set with HepG2 [6], 5.39; in the data set on KB it was 5.21; in data set [9], 4.90; in the data set on MCF7, 4.70. Moreover, the Activity entry with Mus musculus [10] and in the data set on Mus musculus [12] was “Non-toxic” throughout. Also, the inhibition at 5 µg/mL in the data set on HepG2 [21] was 11.8%. Further, the inhibition at 2.5 µg/mL in the data set with HepG2 [22] was found to be 6.3%.

As a reminder, the MRT is a mean duration of stay, worked out from the concentration-time curve. Broadly, the pIC50 is the IC50 on a negative log10 scale, so that one unit is a factor of ten. As usually defined, the bioavailability is dose-corrected exposure relative to a reference, in per cent. The low end stands for poor availability, the high end for good availability. Usually Cmax stands for the maximum level reached in the sampled fluid or tissue. Usually inhibition stands for how much of the control response was suppressed. One may read the half-life as the time in which the quantity being followed falls by half. A low value points to fast loss. In general, AUC refers to concentration integrated over time. Low values mean low exposure, high ones high exposure. The term Tmax denotes the time at which the peak concentration occurs.
